# The list is not random: actives were taken first. Their share in the collection is about 3.5%.
# PAFAH1B3 FP inh: blocks human PAF acetylhydrolase 1B catalytic subunit 3. Q15102. recombinant PAFAH1B3, FP-rhodamine probe, fluorescence polarization. inhibition, % at 3.39 µM. actives 0.28% (n = 340,000);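 active means inhibition above the screen-wide average of all tested compounds plus 3 SD, cut at about 25% in these data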;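 further: 0% = enzyme with DMSO only and 100% = wells lacking PAFAH1B3 protein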
# Apaf-1 inh: human Apaf-1 inhibition; O14727; reconstituted apoptosome caspase-3 activity, DEVD-Rh110 fluorescence; inhibition, % at 20 µM; actives 0.71% (n = 330,000); active means inhibition of at least 40% at 20 µM;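 further: plate controls were DMSO wells for no effect and DEVD-CHO caspase inhibitor wells for full effect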
#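 Medium: Hepes buffer, pH 7.5 / System: biochemical Apaf-1 apoptosome reconstitution / Measured by: Rh110 fluorescence, excitation 480 nm, emission 540 nm / Times: compound with Apaf-1, dATP, procaspase-3 30 min, then 50 min reaction, room temperature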
# PAFAH2 inh: PAFAH2 (human) inhibition; recombinant PAFAH2, FP-rhodamine activity probe, fluorescence polarization; inhibition, % at 3.39 µM; actives 0.99% (n = 340,000); AID 492956;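 active means inhibition above the mean over all tested compounds plus 3 SD, cut at about 30% in these data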;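 further: inhibitors block probe labeling of enzyme so polarization drops; 0% = enzyme with DMSO and 100% = wells lacking PAFAH2 protein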
# pPAFAH inh: pPAFAH (human) enzyme inhibition | inhibition, % at 3.39 µM | Q13093 | actives 1.5% (n = 330,000) | recombinant pPAFAH, FP-rhodamine probe fluorescence polarization;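 active means inhibition above the mean inhibition across the screen plus 3 SD, cut at about 25% in these data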;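 further: inhibitors block binding of the rhodamine activity-based probe so polarization drops; 0% = enzyme with DMSO and 100% = wells lacking pPAFAH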
# PREPL inhibitor: inhibitors of human prolyl oligopeptidase-like enzyme PREPL; Q4J6C6; recombinant PREPL, fluorescence polarization activity-based probe; inhibition, % at 5.96 µM; actives 0.68% (n = 320,000);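 further: 0% = enzyme with DMSO and 100% = wells lacking enzyme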
# Target sequence (Q4J6C6 whole entry, looked up): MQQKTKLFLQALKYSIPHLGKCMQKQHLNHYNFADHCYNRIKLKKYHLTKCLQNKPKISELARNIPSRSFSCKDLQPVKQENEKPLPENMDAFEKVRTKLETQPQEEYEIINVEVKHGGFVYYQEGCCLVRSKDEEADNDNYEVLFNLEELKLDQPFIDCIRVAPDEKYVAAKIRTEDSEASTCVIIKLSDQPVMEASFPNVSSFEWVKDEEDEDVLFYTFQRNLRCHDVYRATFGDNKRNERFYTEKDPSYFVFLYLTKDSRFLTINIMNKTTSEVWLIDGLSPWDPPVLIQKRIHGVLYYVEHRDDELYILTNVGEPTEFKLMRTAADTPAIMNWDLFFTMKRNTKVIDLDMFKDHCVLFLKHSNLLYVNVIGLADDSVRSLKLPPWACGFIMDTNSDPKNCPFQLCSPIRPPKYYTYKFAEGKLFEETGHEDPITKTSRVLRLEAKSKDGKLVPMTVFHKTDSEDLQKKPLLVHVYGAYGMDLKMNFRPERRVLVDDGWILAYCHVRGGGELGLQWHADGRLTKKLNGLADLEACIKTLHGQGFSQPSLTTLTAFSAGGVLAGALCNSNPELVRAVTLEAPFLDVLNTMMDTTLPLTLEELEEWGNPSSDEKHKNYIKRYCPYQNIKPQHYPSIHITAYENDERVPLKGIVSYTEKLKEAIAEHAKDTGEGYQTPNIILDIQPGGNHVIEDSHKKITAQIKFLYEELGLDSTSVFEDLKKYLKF
# PAFAH1B2 inh: PAFAH1B2 (human) inhibition | inhibition, % at 3.39 µM | P68402 | actives 1.2% (n = 340,000) | recombinant PAFAH1B2, FP-rhodamine activity probe, fluorescence polarization | AID 492953;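 active means inhibition above the mean of all tested compounds plus 3 SD, cut at about 24% in these data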;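 further: 0% = enzyme with DMSO and 100% = wells lacking PAFAH1B2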
# PREPL confirm: confirmation of human PREPL enzyme inhibitors | actives 67% (n = 2,000) | inhibition, % at 5.96 µM | recombinant PREPL, fluorescence polarization activity probe | shares compounds with PREPL inhibitor;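 further: 0% = protein with DMSO and 100% = wells lacking protein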
# pPAFAH FP conf: confirmation of human plasma PAF acetylhydrolase (pPAFAH) inhibitors; actives 72% (n = 2,300); inhibition, % at 3.39 µM; recombinant pPAFAH, FP-Rh probe fluorescence polarization; AID 463230; shares compounds with pPAFAH inh;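 active means mean inhibition of the triplicate above the hit cutoff set for the earlier primary screen, cut at about 25% in these data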;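 further: 0% = enzyme with DMSO and 100% = wells lacking pPAFAH enzyme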
# Apaf-1 inh conf2: confirmation of Apaf-1 inhibitors. shares compounds with Apaf-1 inh. reconstituted apoptosome, caspase-3 DEVD-Rh110 fluorescence. inhibition, % at 20 µM. actives 25% (n = 1,800);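 active means mean inhibition of at least 40% at 20 µM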;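 further: plate controls were DMSO wells for no effect and DEVD-CHO caspase inhibitor control wells for full effect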
# Rh110 quench: counter-screen for Apaf-1 inhibitors: fluorescence interference | shares compounds with Apaf-1 inh | Rh110 fluorescence interference, quenched caspase reaction | activation (fluorescence interference), % at 20 µM | 1,800 tested, under 10 active | AID 504615;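 active means signal rise of 40% or more at 20 µM, treated as a fluorescence artifact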
# Fluor interf inh: counter-screen for Apaf-1 inhibitors: fluorescence interference, dose response; fluorescence interference counterscreen, Apaf-1 assay format; IC50, µM; 460 tested, under 10 active; shares compounds with Apaf-1 inh; call rule not given here
# Numbers without * were called inactive; / = no result shown. Unless noted, no stated cut-off is given here; in the data, active means inhibition above about 43%; inactive means the rest.
SMILES,PAFAH1B3 FP inh,Apaf-1 inh,PAFAH2 inh,pPAFAH inh,PREPL inhibitor,PAFAH1B2 inh,PREPL confirm,pPAFAH FP conf,others
COc1cccc(NC(=O)C(Cc2ccccc2)n2cccc2)c1 (centres undefined),6.4,-10.5,0.7,4.2,-15.4,6.0,/,/,
CCCCC1CC(/C(C)=N/NC(N)=O)OC1=O (centres undefined),10.0,-14.8,-2.5,58.2*,-7.5,-1.0,/,1.9,
CC(C)(C)C1CCC(C(=O)Nc2ccccc2N2CCOCC2)CC1 (centres undefined),3.0,17.6,5.4,-2.2,17.7,11.2,/,/,
CCN(N=O)c1ccc(C=C2C=Cc3ccccc32)cc1,8.5,/,1.9,/,/,-0.5,/,/,
CCOc1cc(CNc2ccc(O)cc2)ccc1OCc1ccc(Cl)cc1Cl,16.2,93.5*,11.0,36.0*,57.1*,11.2,50.8*,21.5,
CC(=O)c1ccc(S(=O)(=O)N2CCN(CC(=O)NC(=O)NC3CCCCC3)CC2)cc1,4.1,/,3.4,1.4,3.6,-3.0,/,/,
CCC(CO)Oc1cc(NCc2cccc(Cl)c2)c2ncn(C(C)C)c2c1 (centres undefined),9.7,72.6*,17.8,20.8,57.1*,5.5,38.3,/,Apaf-1 inh conf2=37.2;Rh110 quench=9.2
CCOC(=O)C1CCCN(C(=O)C2c3ccccc3Oc3ccccc32)C1 (centres undefined),43.1*,24.9,54.3*,54.9*,65.3*,24.2*,-1.9,8.9,
CN(C)c1ncc(C2=C(Cl)C(=O)C(N3CCCC3)=C(Cl)C2=O)s1,26.9*,83.0*,28.6,49.5*,16.8,9.5,/,10.1,Apaf-1 inh conf2=42.0*;Rh110 quench=2.9;Fluor interf inh=>100
Cc1cc(C(=O)COc2cccc3cccnc23)c(C)n1C,6.6,53.4*,25.7,26.2*,64.7*,13.2,9.9,/,Apaf-1 inh conf2=15.8;Rh110 quench=12.6
CC(C)n1cnc2c(N(C)c3ccccc3)nc(N(CCN(C)C)Cc3ccccc3)nc21,-6.6,44.0*,9.1,3.7,52.0*,-2.0,47.6*,/,Apaf-1 inh conf2=20.2;Rh110 quench=12.0
Cc1cc(C)c2sc(N(CCCN(C)C)C(=O)c3ccc(S(=O)(=O)N(C)Cc4ccccc4)cc3)nc2c1,8.2,36.7,0.9,2.7,17.3,4.7,/,/,
CN(C)/C=C/C(=O)/C=C/c1ccc(Cl)cc1Cl,4.2,6.4,9.0,37.6*,0.9,4.9,/,4.0,
Cc1cc(C(=O)CN2C(=O)NC3(CCCc4sccc43)C2=O)c(C)n1-c1ccccc1 (centres undefined),-1.0,24.3,-0.9,20.1,1.0,7.0,/,/,
COc1cc(/C=C/C(=O)OCC(=O)Nc2cc(C)on2)ccc1OCC#N,7.2,1.9,26.0,/,/,9.8,/,/,
CC(=O)Oc1cc2cccc(OC(C)=O)c(=O)c2c(OC(C)=O)c1OC(C)=O,45.5*,0.6,87.8*,90.9*,63.0*,44.8*,34.9,33.6*,
C[C@H](NC(=O)COc1ccc(Cl)cc1)C(=O)N1CCC2(CC1)NCCc1[nH]cnc12,10.3,1.7,7.7,5.9,-0.6,0.0,/,/,
CCC(CN(C)C)Oc1cc(NCc2ccccc2)c2ncn(C(C)C)c2c1 (centres undefined),19.2,97.9*,5.1,-1.7,62.9*,6.1,51.0*,/,Apaf-1 inh conf2=80.4*;Rh110 quench=4.7;Fluor interf inh=>100
CCOC(=O)Cc1cc(=O)n2[nH]c(C)c(-c3ccccc3)c2n1,-5.3,1.3,-3.1,16.5,3.6,-1.0,/,/,
Nc1nc(COc2ccc(F)cc2)nc(N2CCCCC2)n1,7.1,4.0,0.3,-7.0,4.7,-0.9,/,/,
Cc1ccc(-c2ccccc2NC(=O)CS(=O)CC(=O)Nc2ccc(C)c(Cl)c2)o1 (centres undefined),3.8,14.4,3.2,85.3*,60.1*,22.0,4.7,8.0,
Nc1cc(C(=O)O)c(N)c2c1C(=O)c1ccccc1C2=O,73.0*,29.7,65.8*,74.0*,84.3*,56.4*,71.6*,53.7*,
COc1ccc(CNC(=O)C2CCN(c3cc(C(=O)Nc4cccc(OC)c4)ccn3)CC2)cc1,5.2,18.4,-4.1,1.3,5.8,4.3,/,/,
CC1(OC(=O)CCc2ccccc2)C(=O)C=C2C=C(c3ccc(C#N)cc3)N(C3CCCC3)C=C2C1=O (centres undefined),7.6,14.4,0.6,8.7,15.8,-1.1,/,/,
O=C1c2ccccc2-c2onc3c(N4CCN(CCO)CC4)cc(N4CCN(C(=O)c5ccco5)CC4)c1c23,-77.8,52.4*,-108.9,29.1*,44.7*,-57.9,55.7*,/,Apaf-1 inh conf2=35.3;Rh110 quench=5.3
SMILES,PAFAH1B3 FP inh,Apaf-1 inh,PAFAH2 inh,pPAFAH inh,PREPL inhibitor,PAFAH1B2 inh,PREPL confirm,pPAFAH FP conf,others
C=CCC[C@@H](Cc1ccc(F)cc1)C(=O)OC[C@@H]1CCCN1C(=O)[C@H](CC=C)CC(=O)N[C@H](CO)Cc1ccccc1,7.2,43.1*,5.4,4.4,44.5*,11.6,27.2,/,Apaf-1 inh conf2=28.2;Rh110 quench=14.3
O=C(CSc1nc(C(F)(F)F)cc(=O)[nH]1)NCc1ccc2c(c1)OCO2,3.9,2.6,1.0,-1.0,4.9,3.4,/,/,
COc1ccc(CNC(=O)CCC(=O)Nc2cccnc2)cc1,9.7,-3.8,-0.8,3.7,7.3,0.3,/,/,
Cc1ccc(Nc2ccccc2)cc1,18.0,2.0,-3.9,6.5,15.1,7.2,/,/,
CN(CCO)c1ccc(-c2n[nH]c(=O)c3ccccc23)cc1[N+](=O)[O-],5.7,6.4,0.0,/,/,5.4,/,/,
COc1ccc(Br)cc1CNc1ccc(O)cc1,13.2,94.8*,0.4,37.0*,16.3,5.9,/,10.1,Apaf-1 inh conf2=19.2;Rh110 quench=5.4
COc1ccccc1NCCC(=O)OCC(=O)NCc1ccco1,7.4,10.8,11.8,23.2,-2.5,2.0,/,/,
